Test results taken from paper PMC5689172 (Biochemistry and Biophysics Reports, 2016).
Converted amounts (≈) assume the structure as drawn. Read-outs that look alike come from different tables or passages of the source.

How the values were obtained:
Cytotoxicity, MTT assay = assay type: cell-based; conditions: human, MRC-5 cells (normal embryonic lung cell line)
S. aureus ATCC 25923 = experiment: Antimicrobial activity, agar dilution method; assay type: cell-based; conditions: Staphylococcus aureus, ATCC25923
Procedure, shortened: (§1)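 Test compound in DMSO, mixed with Mueller–Hinton broth, two-fold serially diluted, and incorporated into MH agar at final 0.25–256 μg/mL. Agar with 0.5% DMSO served as reagent control. Organisms were grown overnight in MH broth at 37 °C, diluted in normal saline to 0.5 McFarland (1.5×10⁸ CFU/mL), and inoculated onto plates. Plates were incubated at 37 °C for 24–48 h, then MIC was recorded.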

E. faecalis ATCC 33186 = experiment: Antimicrobial activity, agar dilution method; assay type: cell-based; conditions: Enterococcus faecalis, ATCC33186
Procedure, shortened: as §1

M. morganii = experiment: Antimicrobial activity, agar dilution method; assay type: cell-based; conditions: Morganella morganii
Procedure, shortened: as §1

E. faecalis ATCC 29212 = experiment: Antimicrobial activity, agar dilution method; assay type: cell-based; conditions: Enterococcus faecalis, ATCC29212
Procedure, shortened: as §1

L. monocytogenes = experiment: Antimicrobial activity, agar dilution method; assay type: cell-based; conditions: Listeria monocytogenes
Procedure, shortened: as §1

[1] = test system: A. xylosoxidans ATCC 27061; experiment: Antimicrobial activity, agar dilution method; assay type: cell-based; conditions: Achromobacter xylosoxidans, ATCC27061
Procedure, shortened: as §1

[2] = test system: C. diphtheriae NCTC 10356; experiment: Antimicrobial activity, agar dilution method; assay type: cell-based; conditions: Corynebacterium diphtheriae, NCTC10356
Procedure, shortened: as §1

[3] = test system: S. Typhimurium ATCC 13311; experiment: Antimicrobial activity, agar dilution method; assay type: cell-based; conditions: Salmonella enterica, ATCC13311|TYPHIMURIUM
Procedure, shortened: as §1

[4] = test system: S. epidermidis ATCC 12228; experiment: Antimicrobial activity, agar dilution method; assay type: cell-based; conditions: Staphylococcus epidermidis, ATCC12228
Procedure, shortened: as §1

B. cereus = experiment: Antimicrobial activity, agar dilution method; assay type: cell-based; conditions: Bacillus cereus
Procedure, shortened: as §1

[5] = test system: S. putrefaciens ATCC 8071; experiment: Antimicrobial activity, agar dilution method; assay type: cell-based; conditions: Shewanella putrefaciens, ATCC8071
Procedure, shortened: as §1

[6] = test system: S. Choleraesuis ATCC 10708; experiment: Antimicrobial activity, agar dilution method; assay type: cell-based; conditions: Salmonella enterica, ATCC10708|CHOLERAESUIS
Procedure, shortened: as §1

A. hydrophila = experiment: Antimicrobial activity, agar dilution method; assay type: cell-based; conditions: Aeromonas hydrophila
Procedure, shortened: as §1

B. subtilis ATCC 6633 = experiment: Antimicrobial activity, agar dilution method; assay type: cell-based; conditions: Bacillus subtilis, ATCC6633
Procedure, shortened: as §1

S. aureus ATCC 29213 = experiment: Antimicrobial activity, agar dilution method; assay type: cell-based; conditions: Staphylococcus aureus, ATCC29213
Procedure, shortened: as §1

E. coli ATCC 25922 = experiment: Antimicrobial activity, agar dilution method; assay type: cell-based; conditions: Escherichia coli, ATCC25922
Procedure, shortened: as §1

S. Enteritidis = experiment: Antimicrobial activity, agar dilution method; assay type: cell-based; conditions: Salmonella enterica
Procedure, shortened: as §1

P. aeruginosa ATCC 27853 = experiment: Antimicrobial activity, agar dilution method; assay type: cell-based, Pseudomonas aeruginosa; conditions: Pseudomonas aeruginosa, ATCC27853
Procedure, shortened: as §1

diploid fungi and yeast = experiment: Antimicrobial activity, agar dilution method, summarised over the group; assay type: cell-based, Candida albicans; conditions: Saccharomyces cerevisiae, ATCC2601|ATCC90028
Procedure, shortened: as §1

S. marcescens ATCC 8100 = experiment: Antimicrobial activity, agar dilution method; assay type: cell-based; conditions: Serratia marcescens, ATCC8100
Procedure, shortened: as §1

S. dysenteriae = experiment: Antimicrobial activity, agar dilution method; assay type: cell-based; conditions: Shigella dysenteriae
Procedure, shortened: as §1

[7] = test system: twenty-seven strains of microorganisms; assay type: cell-based
Procedure, shortened: as §1

[8] = test system: K. pneumoniae ATCC 700603; experiment: Antimicrobial activity, agar dilution method; assay type: cell-based; conditions: Klebsiella pneumoniae, ATCC700603
Procedure, shortened: as §1

M. luteus ATCC 10240 = experiment: Antimicrobial activity, agar dilution method; assay type: cell-based; conditions: Micrococcus luteus, ATCC10240
Procedure, shortened: as §1

C. albicans ATCC 90028 = experiment: Antimicrobial activity, agar dilution method; assay type: cell-based; conditions: Candida albicans, ATCC90028
Procedure, shortened: as §1

S. cerevisiae ATCC 2601 = experiment: Antimicrobial activity, agar dilution method; assay type: cell-based; conditions: Saccharomyces cerevisiae, ATCC2601
Procedure, shortened: as §1

C. freundii = experiment: Antimicrobial activity, agar dilution method; assay type: cell-based; conditions: Citrobacter freundii
Procedure, shortened: as §1

Gram-negative bacteria = experiment: Antimicrobial activity, agar dilution method, summarised over the group; assay type: cell-based
Procedure, shortened: as §1

P. shigelloides = experiment: Antimicrobial activity, agar dilution method; assay type: cell-based; conditions: Plesiomonas shigelloides, P. shigelloides; agar dilution
P. stutzeri ATCC 17587 = experiment: Antimicrobial activity, agar dilution method; assay type: cell-based, Pseudomonas stutzeri; conditions: Stutzerimonas stutzeri, ATCC17587
Procedure, shortened: as §1

MRC-5 cell line = experiment: Cytotoxicity, MTT assay; assay type: cell-based; conditions: MRC-5 normal cells, MTT
P. aeruginosa = conditions: anti-biofilm agent; cited from earlier work
E. coli = conditions: cited from earlier work
[9] = Antioxidant activity, DPPH radical scavenging assay; assay type: biochemical
Procedure, shortened: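 Sample solution (test compound, 1 mg/mL in DMSO) was mixed with 0.1 mM DPPH in methanol and kept 30 min in the dark. Absorbance was read at 517 nm. Radical scavenging activity (%) = [1 − Abs(sample)/Abs(control)] × 100. α-Tocopherol was the positive control.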

SMILES | IC50 at 48 h (Cytotoxicity, MTT assay) | MIC (S. aureus ATCC 25923) | MIC (E. faecalis ATCC 33186) | MIC (M. morganii) | MIC (E. faecalis ATCC 29212) | MIC (L. monocytogenes) | MIC [1] | MIC [2] | MIC [3] | MIC [4] | MIC (B. cereus) | MIC [5] | MIC [6] | MIC (A. hydrophila) | MIC (B. subtilis ATCC 6633) | MIC (S. aureus ATCC 29213) | MIC (E. coli ATCC 25922) | MIC (S. Enteritidis) | MIC (P. aeruginosa ATCC 27853) | MIC (S. marcescens ATCC 8100) | further results
COc1cccc2c1C(=O)c1c(O)c3c(c(O)c1C2=O)C[C@@](O)(C(=O)CO)C[C@@H]3O[C@H]1C[C@H](N)[C@H](O)[C@H](C)O1 [Doxorubicin] | 0.62 ± 0.03 µM | – | – | – | – | – | – | – | – | – | – | – | – | – | – | – | – | – | – | – | –
Oc1c(I)cc(I)c2cccnc12 [Iodoquinol (7), iodoquinol] | – | 645 µM (≈ 256 µg/mL) | > 645 µM | > 645 µM | > 645 µM | 645 µM (≈ 256 µg/mL) | > 645 µM | > 645 µM | > 645 µM | 645 µM (≈ 256 µg/mL) | 645 µM (≈ 256 µg/mL) | 645 µM (≈ 256 µg/mL) | > 645 µM | 645 µM (≈ 256 µg/mL) | 80.6 µM (≈ 32 µg/mL) | 645 µM (≈ 256 µg/mL) | > 645 µM | > 645 µM | > 645 µM | > 645 µM | MIC (diploid fungi and yeast): ≥ 645 µM; MIC (S. dysenteriae): 645 µM (≈ 256 µg/mL); MIC ([7]; most of the bacterial strains / most of the tested microorganisms): ≥ 645 µM; MIC [8]: > 645 µM; MIC (M. luteus ATCC 10240): 322 µM (≈ 128 µg/mL); MIC (C. albicans ATCC 90028): 645 µM (≈ 256 µg/mL); MIC (S. cerevisiae ATCC 2601): > 645 µM; MIC (C. freundii): > 645 µM; MIC (Gram-negative bacteria): ≥ 645 µM; MIC (P. shigelloides): 645 µM (≈ 256 µg/mL); MIC (P. stutzeri ATCC 17587): > 645 µM; cytotoxicity in words (MRC-5 cell line): non-cytotoxic
O=[N+]([O-])c1ccc(O)c2ncccc12 [NQ (2), Nitroxoline] | 88.1 ± 2.11 µM | 42.1 µM (≈ 8 µg/mL) | 42.1 µM (≈ 8 µg/mL) | 42.1 µM (≈ 8 µg/mL) | 42.1 µM (≈ 8 µg/mL) | 42.1 µM (≈ 8 µg/mL) | 21 µM (≈ 4 µg/mL) | 42.1 µM (≈ 8 µg/mL) | 21 µM (≈ 4 µg/mL) | 42.1 µM (≈ 8 µg/mL) | 21 µM (≈ 4 µg/mL) | 10.5 µM (≈ 2 µg/mL) | 84.1 µM (≈ 16 µg/mL) | 5.26 µM (≈ 1 µg/mL) | 42.1 µM (≈ 8 µg/mL) | 42.1 µM (≈ 8 µg/mL) | 21 µM (≈ 4 µg/mL) | 21 µM (≈ 4 µg/mL) | 84.1 µM (≈ 16 µg/mL) | 21 µM (≈ 4 µg/mL) | MIC (P. aeruginosa): 84.14 to 168.28 µM; MIC (E. coli): 42.07 µM (≈ 8 µg/mL); antioxidant activity in words [9]: inactive antioxidants; MIC (S. dysenteriae): 21 µM (≈ 4 µg/mL); MIC ([7]; both the Gram-positive and Gram-negative bacteria): 5.26 to 84.1 µM (≈ 1 to 16 µg/mL); MIC [8]: 84.1 µM (≈ 16 µg/mL); MIC (M. luteus ATCC 10240): 10.5 µM (≈ 2 µg/mL); MIC (C. albicans ATCC 90028): 42.1 µM (≈ 8 µg/mL); MIC (S. cerevisiae ATCC 2601): 42.1 µM (≈ 8 µg/mL); MIC (C. freundii): 21 µM (≈ 4 µg/mL); MIC (Gram-negative bacteria): 5.26 to 84.1 µM (≈ 1 to 16 µg/mL); MIC (P. shigelloides): 42.1 µM (≈ 8 µg/mL); MIC (P. stutzeri ATCC 17587): 10.5 µM (≈ 2 µg/mL)
Cc1c(C)c2c(c(C)c1O)CC[C@@](C)(CCC[C@H](C)CCC[C@H](C)CCCC(C)C)O2 [α-tocopherol, α-Tocopherol] | – | – | – | – | – | – | – | – | – | – | – | – | – | – | – | – | – | – | – | – | IC50 ([9]; read-out: RSA IC50, 30 min, 517 nm): 13.5 µM
